Most compounds without a hit are left out; they make up all but 2.5% or so of the library.
HKDC1 inhibitor: blocks human hexokinase HKDC1 activity; inhibition, % at 20 µM; 340,000 compounds, 0.16% hits; recombinant HKDC1, G6PDH/diaphorase resazurin coupled fluorescence; Q2TB90;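 active means inhibition above about 35% when tested at 20 µM, limit read from the data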
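Incubation: 90 min at room temperature in dark / Material: recombinant HKDC1 (HK5) hexokinase enzyme, produced in-house / Quantity: enzyme 5 µg/mL final / Compound: one dose of 20 µM, 1% DMSO / Reagent: glucose and ATP substrates / Buffer or medium: Tris pH 8.0 buffer with MgCl2, Tween-20, BSA, BME / Technique: resorufin fluorescence at 613 nm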
PGE2 EP2 inh: inhibitors of human EP2 prostaglandin E2 receptor; P43116; C6 glioma cells expressing human EP2, cAMP TR-FRET; cells stimulated with saturating PGE2; inhibition, % at 25 µM; 260,000 compounds, 0.52% hits;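 active means percent inhibition above 40 after rounding to a whole number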;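 further: rat C6 glioma host cells with rolipram phosphodiesterase inhibitor present; the protocol text gives 20 µM as final concentration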
Target sequence (P43116 whole entry, looked up): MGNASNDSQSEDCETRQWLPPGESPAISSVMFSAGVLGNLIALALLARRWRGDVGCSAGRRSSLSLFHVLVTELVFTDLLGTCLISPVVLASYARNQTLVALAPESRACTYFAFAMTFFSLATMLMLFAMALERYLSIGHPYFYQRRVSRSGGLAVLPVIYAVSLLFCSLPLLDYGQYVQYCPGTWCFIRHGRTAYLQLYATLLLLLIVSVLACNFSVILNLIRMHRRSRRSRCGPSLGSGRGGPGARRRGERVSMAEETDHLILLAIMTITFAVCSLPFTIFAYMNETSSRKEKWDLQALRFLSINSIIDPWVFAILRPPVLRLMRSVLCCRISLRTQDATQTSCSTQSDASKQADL
PHOSPHO1 inh: PHOSPHO1 (human) inhibition | Q8TCT1 | recombinant PHOSPHO1, absorbance phosphatase assay | inhibition, % at 13.3 µM | AID 1565 | 290,000 compounds, 1.1% hits; in the data active means inhibition above about 60%
Target sequence (Q8TCT1 whole entry, looked up): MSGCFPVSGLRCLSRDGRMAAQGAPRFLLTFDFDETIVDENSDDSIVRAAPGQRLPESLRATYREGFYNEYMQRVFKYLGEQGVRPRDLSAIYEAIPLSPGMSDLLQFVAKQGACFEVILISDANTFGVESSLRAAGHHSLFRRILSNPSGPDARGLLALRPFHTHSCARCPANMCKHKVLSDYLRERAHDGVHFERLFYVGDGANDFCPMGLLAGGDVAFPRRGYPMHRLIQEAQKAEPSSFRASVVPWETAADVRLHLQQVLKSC
TbHK1 inh: T. brucei hexokinase 1 inhibition; inhibition, % at 10 µM; 220,000 compounds, 0.11% hits; AID 1430; recombinant TbHK1, G6PDH-coupled NADH A340;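 active means inhibition of 50% or more in the single-dose primary screen; inactive means inhibition below 50%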
PfGluPho inh: PfG6PD (Plasmodium falciparum) enzyme inhibition; PfGluPho enzyme, NADPH resazurin-diaphorase fluorescence; inhibition, % at 20 µM; 350,000 compounds, 0.78% hits; AID 504690;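 active means inhibition reaching at least a set limit at 20 µM in the primary screen, cut at about 59% in these data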
EP2 mod: modulators of human EP2 prostaglandin E2 receptor. P43116. EP2-expressing cells, cAMP HTRF FRET, PGE2 co-stimulation. induction, % at 25 µM. 260,000 compounds, 0.83% hits. AID 940;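 active means compounds whose cAMP rise, as percent of the full-agonist control response, exceeds 60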;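 further: rat C6 glioma line stably carrying human EP2 under a CMV promoter; the protocol text gives 20 µM as final concentration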
Numbers stand for hits; ! = repeats disagree.

How did O=C(Cc1ccc(F)cc1)N1CCC(Cn2nc(-c3ccco3)ccc2=O)CC1 do in these assays?
EP2 mod: inactive

How did CC(/C=N/n1c(-c2ccccc2)n[nH]c1=S)=C\c1ccco1 do in these assays?
HKDC1 inhibitor: inactive; PGE2 EP2 inh: inactive; PHOSPHO1 inh: 84; TbHK1 inh: inactive; PfGluPho inh: inactive; EP2 mod: inactive

Results for CCOc1cccc(C(=O)Nc2ccc(N(CC)CC)cc2)c1 ?
HKDC1 inhibitor: inactive; PGE2 EP2 inh: inactive; PHOSPHO1 inh: 70; TbHK1 inh: inactive; PfGluPho inh: inactive; EP2 mod: inactive

What do the screens show for `Cc1cc(C)c2[nH]c(=O)c(CN(CC3CCCO3)C(=O)Nc3ccc(F)cc3)cc2c1` (stereo not drawn)?
PGE2 EP2 inh: inactive; EP2 mod: inactive

What do the screens show for `COc1cccc(-n2ccnc2SCC(=O)NCc2ccccc2)c1`?
HKDC1 inhibitor: inactive; PGE2 EP2 inh: inactive; PHOSPHO1 inh: 62; TbHK1 inh: inactive; PfGluPho inh: inactive; EP2 mod: inactive

Results for COc1ccc(OC)c(/C=N/NC(=O)c2cccc3ccccc23)c1 ?
HKDC1 inhibitor: inactive; PfGluPho inh: inactive

Results for Cc1ncccc1-c1cc2cccnc2n1CCCNC(=O)C1CC1 ?
PGE2 EP2 inh: inactive; EP2 mod: inactive

What do the screens show for `COc1cc(C(=O)Nc2cnc(NC(=O)c3ccccc3F)cc2C)cc(OC)c1OC`?
PGE2 EP2 inh: inactive; EP2 mod: inactive

Results for CCCCN1C(=O)C2(NNc3ccccc3O2)c2ccccc21 (stereo not drawn) ?
HKDC1 inhibitor: inactive; PGE2 EP2 inh: inactive; PHOSPHO1 inh: 73.3; TbHK1 inh: inactive; PfGluPho inh: inactive; EP2 mod: inactive

What do the screens show for `Cn1ncc(Cl)c1C(=O)N1CCN(c2ncccn2)CC1`?
HKDC1 inhibitor: inactive; PGE2 EP2 inh: inactive; PHOSPHO1 inh: 63; TbHK1 inh: inactive; PfGluPho inh: inactive; EP2 mod: inactive

How did COc1ccc(N2C(=O)C(Cl)=C(Oc3cccc(OC)c3)C2=O)cc1 do in these assays?
HKDC1 inhibitor: inactive; PGE2 EP2 inh: 100; PHOSPHO1 inh: inactive; TbHK1 inh: inactive; PfGluPho inh: inactive; EP2 mod: inactive

What do the screens show for `S=c1c2c(nc3nc[nH]n13)CCC2`?
HKDC1 inhibitor: inactive; PGE2 EP2 inh: inactive; PHOSPHO1 inh: 93; TbHK1 inh: inactive; PfGluPho inh: inactive; EP2 mod: inactive

How did COc1ccc(Nc2nc3c(C)cccn3c(=O)c2C=NCc2ccccc2)cc1 do in these assays?
HKDC1 inhibitor: inactive; PGE2 EP2 inh: inactive; PHOSPHO1 inh: inactive; TbHK1 inh: inactive; PfGluPho inh: inactive; EP2 mod: 64

How did CN1CCN(S(=O)(=O)c2cccc(C(=O)Nc3sc4c(c3C(N)=O)CCCC4)c2)CC1 do in these assays?
HKDC1 inhibitor: inactive; PGE2 EP2 inh: inactive; PHOSPHO1 inh: 70; TbHK1 inh: inactive; PfGluPho inh: inactive; EP2 mod: inactive

Results for CCN(CC)c1ccc(NC(=O)Nc2cccc(C(C)=O)c2)cc1 ?
HKDC1 inhibitor: inactive; PGE2 EP2 inh: inactive; PHOSPHO1 inh: 74; TbHK1 inh: inactive; PfGluPho inh: inactive; EP2 mod: inactive

Results for Nc1cc(OCC(F)(F)F)cc([N+](=O)[O-])c1 ?
HKDC1 inhibitor: inactive; PGE2 EP2 inh: inactive; PHOSPHO1 inh: inactive; TbHK1 inh: inactive; PfGluPho inh: inactive; EP2 mod: inactive

How did CCOC(=O)CC(=O)CSc1nnc(Cn2c(=O)sc3ccccc32)n1C do in these assays?
HKDC1 inhibitor: inactive; PGE2 EP2 inh: inactive; PHOSPHO1 inh: 71.1; TbHK1 inh: inactive; PfGluPho inh: inactive; EP2 mod: inactive

What do the screens show for `COc1ccc(S(=O)(=O)N2CCC(C(=O)Nc3cc(Cl)ccc3Cl)CC2)cc1`?
PGE2 EP2 inh: inactive; EP2 mod: inactive

How did Cc1ccc(N2C(=O)C(F)(F)C2c2ccccc2)cc1 (stereo not drawn) do in these assays?
HKDC1 inhibitor: inactive; PGE2 EP2 inh: inactive; PHOSPHO1 inh: inactive; TbHK1 inh: inactive; PfGluPho inh: inactive; EP2 mod: inactive

How did CCC(=O)N1CCN(c2ccc(NC(=O)c3ccc(OC)cc3)cc2)CC1 do in these assays?
PGE2 EP2 inh: inactive; EP2 mod: inactive

What do the screens show for `CCOC(=O)C1(Cc2ccccc2)CCCN(CCCn2cccn2)C1` (stereo not drawn)?
HKDC1 inhibitor: inactive; PGE2 EP2 inh: inactive; PHOSPHO1 inh: 64; TbHK1 inh: inactive; PfGluPho inh: inactive; EP2 mod: inactive

What do the screens show for `N#Cc1ccccc1Sc1ccccc1C(=O)OCc1nnc(-c2ccccc2)o1`?
HKDC1 inhibitor: inactive; PGE2 EP2 inh: inactive; PHOSPHO1 inh: inactive; TbHK1 inh: 58; PfGluPho inh: inactive; EP2 mod: inactive

How did O=C(O)c1ccn2c(C(=O)c3ccc(Cl)cc3)c(-c3ccccc3)cc2c1 do in these assays?
HKDC1 inhibitor: inactive; PGE2 EP2 inh: inactive; PHOSPHO1 inh: inactive; TbHK1 inh: inactive; PfGluPho inh: inactive; EP2 mod: 76.7

Results for O=C(c1cc(COc2ccc3ncccc3c2)on1)N1CCC(O)CC1 ?
HKDC1 inhibitor: inactive; PGE2 EP2 inh: inactive; PHOSPHO1 inh: 62; TbHK1 inh: inactive; PfGluPho inh: inactive; EP2 mod: inactive

Results for CCN(C(=O)Nc1cccc(Cl)c1)c1ccccc1 ?
HKDC1 inhibitor: inactive; PHOSPHO1 inh: inactive; PfGluPho inh: inactive

How did COc1ccc(C(=O)N2CCC(O)(c3nccn3C)CC2)c(OC)c1 do in these assays?
EP2 mod: inactive

How did CC12CCC(C(=O)N(Cc3ccccc3)Cc3ccccc3)(OC1=O)C2(C)C (stereo not drawn) do in these assays?
HKDC1 inhibitor: inactive; PGE2 EP2 inh: inactive; PHOSPHO1 inh: inactive; TbHK1 inh: inactive; PfGluPho inh: inactive; EP2 mod: 61

Results for Cc1sc2nc(C)n(C3CCN(C(=O)C(C)c4ccccc4)CC3)c(=O)c2c1C (stereo not drawn) ?
PGE2 EP2 inh: inactive; EP2 mod: inactive

Results for O=C(Nc1cccc([N+](=O)[O-])c1)c1ccc2nc(N3C(=O)CCC3=O)sc2c1 ?
HKDC1 inhibitor: inactive; PGE2 EP2 inh: 85; PHOSPHO1 inh: inactive; TbHK1 inh: inactive; PfGluPho inh: inactive; EP2 mod: inactive

How did Cc1cc2c(N=O)c(NO)ccc2[nH]1 do in these assays?
HKDC1 inhibitor: inactive; PGE2 EP2 inh: inactive; PHOSPHO1 inh: inactive; TbHK1 inh: inactive; PfGluPho inh: 69.7; EP2 mod: inactive

Results for O=C(CSc1ncccc1-c1nc2ccccc2[nH]1)NCc1ccco1 ?
HKDC1 inhibitor: inactive; PGE2 EP2 inh: inactive; PHOSPHO1 inh: 61.3; TbHK1 inh: inactive; PfGluPho inh: inactive; EP2 mod: inactive

Results for CN(C)CCN(Cc1cccs1)Cc1ccccc1Cl ?
PGE2 EP2 inh: inactive; EP2 mod: inactive

Results for Cc1ccc(NC(=O)CSc2nnc(CCc3nc4ccccc4[nH]3)n2C)cc1 ?
PGE2 EP2 inh: inactive; EP2 mod: inactive

What do the screens show for `CCc1ccc2[nH]c(=O)c(C(c3nnnn3CC3CCCO3)N3CCC(C)CC3)cc2c1` (stereo not drawn)?
PGE2 EP2 inh: inactive; EP2 mod: inactive

How did Cc1ccc(-n2c(=O)[nH]c3c(C(N)=O)nc(-c4cn(C)nc4C)nc32)cc1 do in these assays?
EP2 mod: inactive

How did COCCCNc1nc(=S)[nH]c2cc(OC)c(OC)cc12 do in these assays?
HKDC1 inhibitor: inactive; PGE2 EP2 inh: inactive; PHOSPHO1 inh: 82; TbHK1 inh: inactive; PfGluPho inh: inactive; EP2 mod: inactive
